Measured values: ChEMBL document CHEMBL3758104, “Reinvestigating Old Pharmacophores: Are 4-Aminoquinolines and Tetraoxanes Potential Two-Stage Antimalarials?” (J Med Chem, 2016)
Activity calls are given as the source filed them. The calls are words filed in the database; no cut-off is given here.

Legend:
Plasmodium berghei [1] = experiment: Antimalarial activity against sporozoite stage of Plasmodium berghei infected in human Huh7 cells assessed as inhibition of parasite infection pre-incubated for 24 hrs followed by parasite infection measured after 48 hrs by bioluminescence assay; assay type: functional, organism-based; details: Huh-7
Plasmodium berghei [2] = experiment: Antimalarial activity against sporozoite stage of Plasmodium berghei infected in human Huh7 cells assessed as remaining parasite infection at 5 uM pre-incubated for 24 hrs followed by parasite infection measured after 48 hrs by bioluminescence assay; details: Huh-7
Plasmodium falciparum [3] = experiment: Antimalarial activity against mutidrug resistant Plasmodium falciparum TM91C235 after 48 hrs by [3H]hypoxanthine incorporation assay; assay type: functional, organism-based
Summary of the method: (§1)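 P. falciparum D6 (Sierra I/UNC clone), W2 (Indochina I clone), TM91C235 (South-East Asian clone) cultured with compound; growth inhibition by [3H]hypoxanthine incorporation (modified Desjardins/Milhous method). Chloroquine, mefloquine, artemisinin as positive controls. IC50 in nM; technical triplicates, curve fits R2 0.96–1.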

Plasmodium berghei [4] = experiment: Antimalarial activity against Plasmodium berghei ANKA infected in C57Bl6 mouse at 80 mg/kg/day, po measured on day 3 to 5 by Thompson test; assay type: functional
Plasmodium falciparum [5] = experiment: Antimalarial activity against chloroquine-resistant Plasmodium falciparum W2 after 48 hrs by [3H]hypoxanthine incorporation assay; assay type: functional, organism-based; summary of the method: as §1
Plasmodium falciparum [6] = experiment: Antimalarial activity against chloroquine-susceptible Plasmodium falciparum D6 after 48 hrs by [3H]hypoxanthine incorporation assay; assay type: functional, organism-based; summary of the method: as §1
[7] = Half life in human liver microsomes at 1 uM by LC-MS/MS analysis; assay type: ADME
[8] = Selectivity index, ratio of IC50 for human HepG2 cells to IC50 for chloroquine susceptible Plasmodium falciparum D6; assay type: toxicity, cell-based; details: read-out: Ratio IC50
Plasmodium berghei [9] = experiment: Antimalarial activity against Plasmodium berghei ANKA infected in C57Bl6 mouse assessed as reduction of parasitemia at 160 mg/kg/day, po administered for day 3 to 5 measured on day 6 by Thompson test; assay type: functional, organism-based
Summary of the method: (§2)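 Modified Thompson test: C57Bl6 female mice inoculated intraperitoneally on day 0 with 1×10^6 P. berghei ANKA-infected erythrocytes; compound suspended in 0.5% hydroxyethylcellulose–0.1% Tween 80, given orally once daily on days 3, 4 and 5 post infection. Parasitemia by Giemsa-stained thin tail-blood smears on days 0, 3, 6, 10, 13, 17, 20, 24, 27, 31. Cure = survival without parasitemia to day 31.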

Plasmodium berghei [10] = experiment: Antimalarial activity against Plasmodium berghei ANKA infected in C57Bl6 mouse assessed as reduction of parasitemia at 160 mg/kg/day, po administered for day 3 to 5 measured after 10 to 14 days by Thompson test; assay type: functional, organism-based; summary of the method: as §2
[11] = Half life in mouse liver microsomes at 1 uM by LC-MS/MS analysis; assay type: ADME
Mus musculus = experiment: Toxicity in Plasmodium berghei ANKA infected C57Bl6 mouse at 160 mg/kg/day, po administered for 3 days measured 2 times a day for 31 days; assay type: organism-based; details: in vivo, 744 h
Plasmodium berghei [12] = experiment: Antimalarial activity against Plasmodium berghei ANKA infected in po dosed C57Bl6 mouse administered on day 3 to 5 by Thompson test; assay type: functional; summary of the method: as §2
HepG2 = experiment: Cytotoxicity against human HepG2 cells after 48 hrs by MTT assay; assay type: cell-based; details: HepG2, 48 h
Plasmodium berghei [13] = experiment: Antimalarial activity against Plasmodium berghei ANKA infected in C57Bl6 mouse at 160 mg/kg/day, po measured on day 3 to 5 by Thompson test; assay type: functional
Plasmodium berghei [14] = experiment: Antimalarial activity against sporozoite stage of Plasmodium […] infected in human HepG2 cells; assay type: functional, organism-based
[15] = Inhibition of beta hematin formation measured as hemin equivalent after 18 hrs; assay type: physicochemical
Summary of the method: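 Hemin (16 mM in DMSO) mixed with compound at 0.125–5 mol equiv to hemin, plus water and 8 M acetate buffer pH 5.2, 25% DMSO final. Incubated 18 h at 37 °C. Pellet washed with DMSO, dissolved in 0.1 M NaOH, absorbance read at 405 nm (corrected at 670 nm) against a hemin calibration.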

Plasmodium berghei [16] = experiment: Antimalarial activity against Plasmodium berghei ANKA infected in C57Bl6 mouse assessed as increase in cure rate at 80 mg/kg/day, po administered for day 3 to 5 by Thompson test; assay type: functional, organism-based; summary of the method: as §2
RAW264.7 = experiment: Cytotoxicity against mouse RAW264.7 cells; assay type: cell-based

| Structure (SMILES) | IC50 (Plasmodium falciparum [3]) [nM] | IC50 (Plasmodium falciparum [5]) [nM] | IC50 (Plasmodium falciparum [6]) [nM] | selectivity ratio [8] | IC50 (HepG2) [nM] | other results |
| --- | --- | --- | --- | --- | --- | --- |
| CC(CCNCC12CC3CC(CC(C3)C1)C2)Nc1nc2cc(Cl)ccc2cc1F (stereo not given) |  |  |  |  |  | IC50 (Plasmodium berghei [1]): 1000 nM; % infection at 5 µM (Plasmodium berghei [2]): 2% |
| CC(CNc1ccnc2cc(Cl)ccc12)NCCC12CC3CC(CC(C3)C1)C2 (stereo not given) | 7 | 7 | 6 | 4190 | 25100 | MST (Plasmodium berghei [4]): 15.3 days; half-life at 1 µM [7]: 27 min; Activity (Plasmodium berghei [9]): Active; Activity (Plasmodium berghei [10]): inactive; half-life at 1 µM [11]: 60 min; Activity (Mus musculus): Non-toxic; MAC (Plasmodium berghei [12]): 80 mg/kg/day |
| CCN(CC)CCCNc1c(F)cnc2cc(Cl)ccc12 |  |  |  |  |  | MST (Plasmodium berghei [13]): 14.6 days; Activity (Mus musculus): Non-toxic |
| CC(CCCNCC12CC3CC(CC(C3)C1)C2)Nc1c(F)cnc2cc(Cl)ccc12 (stereo not given) | 342 | 488 | 198 | 18 | 3550 |  |
| C[C@H]1[C@H](N2CCS(=O)(=O)CC2)O[C@@H]2O[C@@]3(C)CC[C@H]4[C@H](C)CC[C@@H]1[C@@]24OO3 [ARTEMIFONE] |  |  |  |  |  | IC50 (Plasmodium berghei [14]): 40 nM |
| Fc1ccc2scc(CNCCCCNc3ccnc4cc(Cl)ccc34)c2c1 |  |  |  |  |  | MST (Plasmodium berghei [4]): 30.2 days; MST (Plasmodium berghei [13]): 30 days; Activity (Mus musculus): Non-toxic |
| CC(CCCNc1ccnc2cc(Cl)ccc12)NCCC12CC3CC(CC(C3)C1)C2 (stereo not given) | 47 | 81 | 9 | 289 | 2600 |  |
| CC(CCNCCC12CC3CC(CC(C3)C1)C2)Nc1ccnc2ccccc12 (stereo not given) | 102 | 126 | 7 | 227 | 1590 |  |
| CC(CCNCC12CC3CC(CC(C3)C1)C2)Nc1c(F)cnc2ccccc12 (stereo not given) | 259 | 157 | 60 | 3 |  | MST (Plasmodium berghei [4]): 12.8 days; IC50 [15]: 0.61 equiv; Activity (Plasmodium berghei [16]): inactive; Activity (Mus musculus): Non-toxic |
| CC(NCCCNc1ccnc2cc(Cl)ccc12)C12CC3CC(CC(C3)C1)C2 (stereo not given) | 15 | 22 | 4 | 790 |  | half-life at 1 µM [7]: 16 min; half-life at 1 µM [11]: 11 min; IC50 (RAW264.7): 3160 nM |
| CC(CCNCCC12CC3CC(CC(C3)C1)C2)Nc1c(F)cnc2ccccc12 (stereo not given) | 546 | 394 | 154 | 3 |  |  |
| CC(CCCNCCC12CC3CC(CC(C3)C1)C2)Nc1c(F)cnc2cc(Cl)ccc12 (stereo not given) | 590 | 547 | 288 | 9 | 2610 |  |
| C[C@@H]1CC[C@H]2[C@@H](C)C(=O)O[C@@H]3O[C@@]4(C)CC[C@@H]1[C@]32OO4 [ARTEMISININ] | 13 | 7 | 9 |  |  | IC50 (Plasmodium berghei [14]): 12000 nM |
| CCN(CC)CCCC(C)Nc1ccnc2cc(Cl)ccc12 (stereo not given) [CHLOROQUINE] |  |  |  |  |  | MST (Plasmodium berghei [4]): 25.6 days; MST (Plasmodium berghei [13]): >31 days; IC50 (Plasmodium berghei [14]): 9000 nM |
| CCN(CC)CCCNc1nc2cc(Cl)ccc2cc1F |  |  |  |  |  | MST (Plasmodium berghei [13]): 20.2 days; Activity (Mus musculus): Non-toxic |
| CC(CCCNCCC12CC3CC(CC(C3)C1)C2)Nc1ccnc2ccccc12 (stereo not given) | 286 | 393 | 12 | 133 | 1590 |  |
| COC(=O)CCC(C)[C@H]1CC[C@H]2[C@@H]3[C@H](OC(C)=O)C[C@@H]4CC5(CC[C@]4(C)[C@H]3C[C@H](OC(C)=O)[C@]12C)OOC1(CCCCC1)OO5 (stereo not given in full) |  |  |  |  |  | IC50 (Plasmodium berghei [1]): < 1000 nM; % infection at 5 µM (Plasmodium berghei [2]): 31% |
| CC(NCCCCNc1ccnc2cc(Cl)ccc12)C12CC3CC(CC(C3)C1)C2 (stereo not given) | 19 | 25 | 7 | 441 | 3090 |  |
| O=C1C(O)=C([C@H]2CC[C@H](c3ccc(Cl)cc3)CC2)C(=O)c2ccccc21 [ATOVAQUONE] |  |  |  |  |  | IC50 (Plasmodium berghei [14]): 22 nM |
| CC(CCCNc1ccnc2cc(Cl)ccc12)NCC12CC3CC(CC(C3)C1)C2 (stereo not given) | 165 | 282 | 51 | 32 | 1610 |  |
| CC(CCNCCC12CC3CC(CC(C3)C1)C2)Nc1c(F)cnc2cc(Cl)ccc12 (stereo not given) | 171 | 203 | 143 | 22 | 3210 | IC50 (Plasmodium berghei [1]): 1000 nM; % infection at 5 µM (Plasmodium berghei [2]): 3% |
| CCN(CC)CCCC(C)Nc1nc2cc(Cl)ccc2cc1F (stereo not given) |  |  |  |  |  | IC50 [15]: 2.43 equiv; IC50 (Plasmodium berghei [1]): 1000 nM; % infection at 5 µM (Plasmodium berghei [2]): 40% |
| CC(CCCNCC12CC3CC(CC(C3)C1)C2)Nc1ccnc2cc(Cl)ccc12 (stereo not given) | 23 | 22 | 21 | 1160 | 24300 | half-life at 1 µM [7]: 49 min; half-life at 1 µM [11]: 57 min |
| O[C@@H](c1cc(C(F)(F)F)nc2c(C(F)(F)F)cccc12)[C@H]1CCCCN1 [(S,R)-MEFLOQUINE] |  | 5 |  |  |  |  |
| CC(CCNCCC12CC3CC(CC(C3)C1)C2)Nc1ccnc2cc(Cl)ccc12 (stereo not given) | 13 | 13 | 13 | 1870 | 24300 | half-life at 1 µM [7]: 60 min; IC50 (Plasmodium berghei [1]): 2500 nM; % infection at 5 µM (Plasmodium berghei [2]): 8%; half-life at 1 µM [11]: 60 min |
| Fc1ccc2c(CNCCCNc3ccnc4cc(Cl)ccc34)csc2c1 |  |  |  |  |  | MST (Plasmodium berghei [13]): 26.4 days; Activity (Mus musculus): Non-toxic |
| CCN(CC)CCCC(C)Nc1c(F)cnc2cc(Cl)ccc12 (stereo not given) |  |  |  |  |  | MST (Plasmodium berghei [13]): 16.8 days; IC50 [15]: 1.07 equiv; IC50 (Plasmodium berghei [1]): 1000 nM; % infection at 5 µM (Plasmodium berghei [2]): 35%; Activity (Mus musculus): Non-toxic |
